Measured values gathered from unrelated publications.
Compare with care: the assays were run in different laboratories.
Read-out: cell growth or viability

Compound	cell line	assay	conditions	measurement	result
N.N.[Cl][Pt][Cl]	WSUDLCL2	ATP luminescence	10 µM, 72 h	inhibition	100%
N.N.[Cl][Pt][Cl]	HCT-116	MTT	24 h	IC50	255 µM
S=P1(C2CCCCC2)CCCCC1	HCT-116	MTT	72 h	IC50	> 100 µM
O=C(Nc1ccc(Cl)cc1)Nc1cccc(-c2cn(Cc3ccc(Br)cc3)nn2)c1	PC-9	CCK-8	50 µM, 72 h	viability	128%
N.N.[Cl][Pt][Cl]	HCT-116	MTT	72 h	IC50	8.2 µM
Fc1ccc2c(-c3nc(Cc4ccccc4)cs3)nn(Cc3ccc(Cl)cc3Cl)c2c1	HCT-116		48 h	IC50	67.6 µM
O=C1CCC(N2C(=O)c3cccc4c(Cc5cnn(C6CCN(C(=O)C7(O)CCC7)CC6)c5)ccc2c34)C(=O)N1 (centres unmarked)	NCI-H929			IC50	7e-06 µM
N.N.[Cl][Pt][Cl]	HCT-116	MTT	48 h	IC50	13.3 µM
N.N.[Cl][Pt][Cl]	SK-OV-3	MTT	72 h	IC50	43.8 µM
C#CCn1c(C(=O)/C=C/c2ccc(F)cc2)nc2ccccc21	HCT-116	LDH	48 h	IC50	6.51 µM
O=C1[O][Pt]2([NH][C@@H]3CCCC[C@H]3[NH]2)[O]C1=O	HCT-116	MTT		IC50	0.8 µM
